Data set [1] is classed as physicochemical. Summed up:
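Hydrolysis at 37 °C was run in 0.1 M phosphate pH 7.4 or 0.05 M citrate pH 3.8–4.6, in light-protected sealed bottles. Daily aliquots were scanned 200–400 nm for up to 11 days. First-order k came from ln(At − Ainf) versus time, with Ainf extrapolated when the reaction was incomplete. Runs in 1.0 M NaOH were followed directly in a thermostated spectrophotometer cell. Other media: NaOH, glycine/NaOH pH 10, phosphate pH 8.1.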

The conditions of data set [2]: first order in hydroxide ion; cited from earlier work.
Another data set is described as follows: Nitrite accumulation. It counts as physicochemical. As to conditions: 37 °C; for nitrite recovery: 24 h incubation, PBS and cell culture medium containing 2.5% fetal calf serum. The essentials: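 Compound at 0.25–1 mM was incubated 24 h at 37 °C, without cells, in PBS or in RPMI containing 2.5% fetal calf serum. NO release was estimated as accumulated nitrite by Griess assay. Solutions assayed immediately after dissolution served as the zero point.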

The subject of data set [3] is N-acetylglucosaminidase from jack bean. The data set can be described thus: Glycosidase-induced hydrolysis, jack bean enzyme. It counts as biochemical. As to conditions: 37 °C; for k, first order rate constant of enzymatic hydrolysis: JB enzyme 0.11 units/mL, 0.1 M phosphate pH 7.4, ultraviolet spectrophotometry. The essentials: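 Jack bean β-N-acetylglucosaminidase (0.11 units/mL) was incubated with substrate (0.09–0.16 mM initial) at 37 °C in 0.1 M phosphate, pH 7.4, with 0.05 mM DTPA. NO was detected by chemiluminescence until evolution ceased, and the trace was integrated per mole of compound. Nitrite in the remaining solution was measured by Griess. First-order rate constants came from UV absorbance at 227 or 256 nm. Enzyme activity was checked with PNP-NAG at 25 °C.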

In data set [4] the test system is intracellular L. major amastigotes. The experiment in a line: Assay for leishmanicidal activity in infected macrophages. It counts as cell-based, Leishmania major. As to conditions: 125 or 250 µM, up to 72 h, macrophages from iNOS-deficient mice. Summed up: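 Macrophages were thioglycolate-elicited from the peritoneum of C57BL/6 iNOS-deficient mice, harvested 4 days after ip thioglycolate, and plated at 3 × 10^5/well in RPMI-1640 with 2.5% or 5% FBS. They were infected 4 h at 5:1 with lesion-derived MHOM/IL/81/FE/BNI amastigotes, then treated 72 h with medium and compound refreshed at 24 and 48 h. Diff-Quick counts at 0, 48 and 72 h gave parasites per 100 macrophages, as mean ±SD.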

Data set [5] relates to peritoneal exudate macrophages from iNOS-deficient mice. The experiment in a line: Nitrite accumulation. The data set is classed as cell-based. The conditions noted are these: 0.25 mM, medium with 2.5% fetal calf serum, iNOS^−/− mouse macrophages, 24 h. The essentials:
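Peritoneal exudate macrophages from iNOS-deficient mice were cultured 24 h at 37 °C in RPMI containing 2.5% fetal calf serum with 0.25 mM compound, alongside cell-free medium and PBS. Supernatants were harvested and cumulative NO was estimated as nitrite by Griess assay. Further runs used 125 or 250 µM with 0–5% FCS.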

Data set [6] deals with N-acetylglucosaminidase from human placenta (Homo sapiens, UniProt P07686). The experiment in a line: Glycosidase-induced hydrolysis, human placenta enzyme. It counts as biochemical. As to conditions: HP enzyme 0.044 units/mL, 37 °C, 0.1 M phosphate pH 7.4; ultraviolet spectrophotometry.
Data set [7] deals with peritoneal exudate macrophages from iNOS-deficient mice. The experiment in a line: Viability of macrophage monolayers. It counts as cell-based, mouse. As to conditions: concentrations tested (125 or 250 µM); trypan blue staining, MTT assay. The essentials: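 Infected macrophage monolayers from iNOS-deficient mice were exposed to compound at 125 or 250 µM. Viability was checked by microscopy with trypan blue staining of dead cells. Mitochondrial activity of the whole monolayer was read photometrically as MTT reduction to formazan, in triplicate.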
Background: Formazan colour is commonly taken as a measure of viable cells.

[8] abbreviates: phosphate buffer, pH 7.4, half-life pH 7.4, 0.1 M phosphate pH 7.4, 37 °C.

“Also recorded” adds a separate entry of the source. Read-outs that look alike come from different tables or passages of the source.

Chain of N-acetylglucosaminidase from human placenta (P07686 122-311 limits assumed): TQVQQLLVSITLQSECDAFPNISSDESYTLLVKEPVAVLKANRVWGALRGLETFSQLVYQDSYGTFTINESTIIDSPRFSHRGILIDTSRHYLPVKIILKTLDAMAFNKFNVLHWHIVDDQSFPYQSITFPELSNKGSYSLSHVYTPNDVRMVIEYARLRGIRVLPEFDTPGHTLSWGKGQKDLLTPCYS
Chain of N-acetylglucosaminidase from human placenta (P07686 315-556 limits assumed): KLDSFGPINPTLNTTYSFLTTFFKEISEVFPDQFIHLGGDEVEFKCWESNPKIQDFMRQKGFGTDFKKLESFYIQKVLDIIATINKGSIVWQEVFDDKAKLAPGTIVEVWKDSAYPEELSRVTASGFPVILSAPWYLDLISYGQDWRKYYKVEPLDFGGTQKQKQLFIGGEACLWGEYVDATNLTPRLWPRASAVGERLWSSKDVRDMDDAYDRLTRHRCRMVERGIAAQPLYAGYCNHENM

In data set [1] (setting [8]), `CCN(CC)/[N+]([O-])=N/O[C@@H]1O[C@H](CO)[C@@H](O)[C@H](O)[C@H]1O` [3a] displayed a half-life of over 240 h. The “rate constant kOH^– of base-induced hydrolysis” value in data set [2] is 0.0053 M⁻¹ s⁻¹.
Compound `CCN(CC)/[N+]([O-])=N/O[C@H]1O[C@H](CO)[C@@H](O)[C@H](O)[C@@H]1O` [5a, O^2-(α-D-Mannopyranosyl) 1-(N, N-Diethylamino)diazen-1-ium-1,2-diolate] returned a half-life in data set [1] (citrate buffer, pH 4.6, half-life pH 4.6, 0.05 M citrate pH 4.6, 37 °C) of over 240 h. In the data set “Nitrite accumulation”, the nitrite recovery result is on record as “little or no nitrite”. For the same compound, in data set [3] (parallel incubation to 9a), the “NO generation on incubation with N-acetylglucosaminidase” value is given as “Negligible NO generation”. In addition, the “effect on number of intracellular L. major parasites” value (shortened to “effect on number”) in data set [4] is recorded as “borderline significance”.
As to `[O-][N+](=NO[C@H]1O[C@H](CO)[C@@H](O)[C@H](O)[C@@H]1O)N1CCCC1` [5b, O^2-(α-D-Mannopyranosyl) 1-(Pyrrolidin-1-yl)diazen-1-ium-1,2-diolate], in data set [4], the “effect on number” value is listed as “only one of the mannosides (5a) showed any activity”.
Consider `CCN(CC)/[N+]([O-])=N/O[C@@H]1O[C@@H](C)[C@@H](O)[C@@H](O)[C@@H]1O` [7a, O^2-(β-L-Fucopyranosyl) 1-(N,N-Diethylamino)diazen-1-ium-1,2-diolate], for which, in data set [4], the “effect on number” value is reported as “Neither of the fucose derivatives had any perceivable effect”.
On to `C[C@@H]1O[C@H](ON=[N+]([O-])N(C)C)[C@@H](O)[C@H](O)[C@@H]1O` [7c, O^2-(β-L-Fucopyranosyl) 1-(N,N-Dimethylamino)diazen-1-ium-1,2-diolate], for which the “effect on number” value in data set [4] was “Neither of the fucose derivatives had any perceivable effect”.
`CCN(CC)/[N+]([O-])=N/O[C@@H]1O[C@H](CO)[C@@H](O)[C@H](O)[C@H]1NC(C)=O` [9a, O^2-(N-Acetyl-β-D-glucosaminyl) 1-(N,N-Diethylamino)diazen-1-ium-1,2-diolate]: the “increase in hydrolysis rate relative to 9b” value in data set [1] (pH 7.4 phosphate buffer) is listed as over 20 fold. The half-life in data set [1] (setting [8]) is about 12 h. In addition, in the data set “Nitrite accumulation”, the nitrite recovery is reported as 10−20%. In data set [5], the “increase of nitrite yield by macrophages” value is reported as “approximately doubled”. The “k, first order rate constant of enzymatic hydrolysis” value in data set [3] is 0.00062 s⁻¹; in data set [6], 0.00041 s⁻¹. Further, the “effect on number” value in data set [4] is “highly significant decrease; also recorded: decidedly antileishmanial”. Moreover, in data set [7], the “toxicity to the macrophage host cells” value is on record as “no observable toxicity”.
Regarding `CC(=O)N[C@H]1[C@H](O/N=[N+](\[O-])N2CCCC2)O[C@H](CO)[C@@H](O)[C@@H]1O` [9b, O^2-(β-D-N-Acetylglucosaminyl) 1-(Pyrrolidin-1-yl)diazen-1-ium-1,2-diolate], the “hydrolysis in PBS relative to 9a” value in the data set “Nitrite accumulation” (PBS, nitrite yield, 24 h) is “more than an order of magnitude slower”. Further, the “k, first order rate constant of enzymatic hydrolysis” value in data set [3] was 0.00031 s⁻¹; in data set [6], 0.00036 s⁻¹. Besides, the “effect on number” value in data set [4] is “highly significant decrease; also recorded: decidedly antileishmanial”. Besides, the “toxicity to the macrophage host cells” value in data set [7] is reported as “no observable toxicity”.
`CCN(CC)/[N+]([O-])=N/O[C@H]1C[C@@H](O)[C@H](O)[C@@H](CO)O1` [11a, O^2-[2-Deoxy-β-D-glucopyranosyl] 1-(N,N-Diethylamino)diazen-1-ium-1,2-diolate]: the half-life in data set [1] (setting [8]) was about 12 h.
For `O=NO` [Nitrite ion], in data set [4], the “effect on number” value is recorded as “devoid of antileishmanial activity”.
With `CCN(CC)/[N+]([O-])=N\OC1CCCCO1` (centres unmarked) [compound 12, O^2-Tetrahydropyran-2-yl 1-(N,N-Diethylamino)diazen-1-ium-1,2-diolate], the hydrolysis time entry in data set [1] (all pH values studied, 37 °C) is recorded as “within minutes”.
With `COC(=O)CCC(=O)NO[C@@H]1O[C@H](CO)[C@@H](O)[C@H](O)[C@H]1NC(C)=O` [compound 13, N-(β-D-N′-Acetylglucosaminyloxy)succinamate O-Methyl Ester, reference compound], the “effect on number” value in data set [4] is listed as “did not have any effect”.

The half-life is the time needed for the level to fall by half in the phase considered. Read a low half-life as fast loss.

These data come from paper PMC2574667 (Journal of Medicinal Chemistry, 2008).
